In ChEMBL document CHEMBL5244270, “Selective Inhibitors of G2019S-LRRK2 Kinase Activity” (J Med Chem, 2020):

Experiments:
Homo sapiens [1] = species on record: Homo sapiens; test: Selectivity ratio of IC50 for inhibition human wild type LRRK2 expressed in human HEK293 assessed as Rab10 substrate phosphorylation at Threonine 73 residue to IC50 for inhibition of human LRRK2 G2019S mutant expressed in human HEK293 assessed as Rab10 substrate phosphorylation at Threonine 73 residue
Outline: (§1)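 HEK293 cells stably expressing WT or G2019S LRRK2 (100 000/well, EMEM with 1% FBS) were dosed about 24 h after plating, for 2 h. They were lysed in 1% SDS Tris buffer with protease and phosphatase inhibitors, and lysates were heated at 65 °C for 10 min. pThr73-Rab10, total Rab10, pS935 and total LRRK2 were quantified by immunoblot. IC50 is the geometric mean of at least two independent experiments.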

[2] = target: T1, Leucine-rich repeat serine/threonine-protein kinase 2 (Homo sapiens, UniProt Q5S007); test: Inhibition of human wild type LRRK2 expressed in HEK293 cells assessed as reduction in pSer935 phosphorylation incubated for 2 hrs by immunoblotting analysis; assay type: cell-based; outline: as §1
[3] = target: T2, Leucine-rich repeat serine/threonine-protein kinase 2 (Homo sapiens, UniProt Q5S007, G2019S); test: Inhibition of human LRRK2 G2019S mutant expressed in HEK293 cells assessed as reduction in pSer935 phosphorylation incubated for 2 hrs by HTRF analysis; assay type: cell-based
Outline: (§2)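 Stably transfected HEK293 cells expressing human WT or G2019S LRRK2 were seeded at 5K/well in DMEM with 1% serum on poly-D-lysine plates. Inhibitor in DMSO was added for 2 h at 37 °C. pS935 was detected by an HTRF kit. IC50 is the geometric mean of at least two independent experiments.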

Homo sapiens [4] = species on record: Homo sapiens; test: Selectivity ratio of IC50 for inhibition of human wild type LRRK2 expressed in HEK293 cells assessed as reduction in pS1292 phosphorylation to IC50 for inhibition of human LRRK2 G2019S mutant expressed in HEK293 cells assessed as reduction in pS1292 phosphorylation; assay type: cell-based
Outline: (§3)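 HEK293 cells stably expressing WT or G2019S LRRK2 (30−50K/well, DMEM with 1% serum) were treated for 2 h at 37 °C and lysed with phosphatase inhibitors. LRRK2 was captured on anti-LRRK2-coated MSD plates overnight at 4 °C. Detection used rabbit anti-pS1292 (1:400) and Sulfo-Tag anti-rabbit, with an electrochemiluminescence read-out. IC50 is the geometric mean of at least two independent experiments.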

[5] = target: T2, Leucine-rich repeat serine/threonine-protein kinase 2; test: Inhibition human LRRK2 G2019S mutant expressed in human HEK293 assessed as Rab10 substrate phosphorylation at Threonine 73 residue incubated for 2 hrs by immunoblotting analysis; assay type: cell-based; outline: as §1
[6] = target: T1, Leucine-rich repeat serine/threonine-protein kinase 2; test: Inhibition human wild type LRRK2 expressed in human HEK293 assessed as Rab10 substrate phosphorylation at Threonine 73 residue incubated for 2 hrs by immunoblotting analysis; assay type: cell-based; outline: as §1
[7] = target: T2, Leucine-rich repeat serine/threonine-protein kinase 2; test: Inhibition of human LRRK2 G2019S mutant expressed in HEK293 cells assessed as reduction in pSer935 phosphorylation incubated for 2 hrs by immunoblotting analysis; assay type: cell-based; outline: as §1
[8] = target: T1, Leucine-rich repeat serine/threonine-protein kinase 2; test: Inhibition of N-terminal GST-fused human wild type LRRK2 using fluorescein-labeled LRRKtide as substrate preincubated for 15 mins followed by substrate addition and measured after 1 hr by TR-FRET assay
Outline: (§4)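 Purified truncated LRRK2, WT or G2019S, at 2 nM nominal was preincubated with inhibitor for 15 min. LRRKtide (0.4 μM) and ATP (25 μM) were then added for 1 h. The reaction was stopped with 10 mM EDTA plus 2 nM Tb-anti-pLRRKtide antibody, and TR-FRET was read. IC50 is the geometric mean of at least two independent experiments.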

[9] = target: T2, Leucine-rich repeat serine/threonine-protein kinase 2; test: Inhibition of human LRRK2 G2019S mutant expressed in HEK293 cells assessed as reduction in pS1292 phosphorylation incubated for 2 hrs by MSD analysis; assay type: cell-based; outline: as §3
Homo sapiens [10] = species on record: Homo sapiens; test: Selectivity ratio of IC50 for inhibition of human wild type LRRK2 expressed in HEK293 cells to IC50 for inhibition of human LRRK2 G2019S mutant expressed in HEK293; assay type: cell-based; outline: as §1
[11] = target: T1, Leucine-rich repeat serine/threonine-protein kinase 2; test: Inhibition of human wild type LRRK2 expressed in HEK293 cells assessed as reduction in pS1292 phosphorylation incubated for 2 hrs by MSD analysis; assay type: cell-based; outline: as §3
Homo sapiens [12] = species on record: Homo sapiens; test: Selectivity ratio of IC50 for inhibition of N-terminal GST-fused human wild type LRRK2 to IC50 for inhibition of N-terminal GST-fused human […] mutant; outline: as §4
Homo sapiens [13] = species on record: Homo sapiens; test: Selectivity ratio of IC50 for inhibition of human wild type LRRK2 expressed in HEK293 cells assessed as reduction in pSer935 phosphorylation to IC50 for inhibition of human LRRK2 G2019S mutant expressed in HEK293 cells assessed as reduction in pSer935 phosphorylation; assay type: cell-based; outline: as §2
[14] = target: T2, Leucine-rich repeat serine/threonine-protein kinase 2; test: Inhibition of N-terminal GST-fused human LRRK2 G2019S mutant using fluorescein-labeled LRRKtide as substrate preincubated for 15 mins followed by substrate addition and measured after 1 hr by TR-FRET assay; outline: as §4
[15] = target: T1, Leucine-rich repeat serine/threonine-protein kinase 2; test: Inhibition of human wild type LRRK2 expressed in HEK293 cells assessed as reduction in pSer935 phosphorylation incubated for 2 hrs by HTRF analysis; assay type: cell-based; outline: as §2

T1 sequence (Q5S007 whole entry): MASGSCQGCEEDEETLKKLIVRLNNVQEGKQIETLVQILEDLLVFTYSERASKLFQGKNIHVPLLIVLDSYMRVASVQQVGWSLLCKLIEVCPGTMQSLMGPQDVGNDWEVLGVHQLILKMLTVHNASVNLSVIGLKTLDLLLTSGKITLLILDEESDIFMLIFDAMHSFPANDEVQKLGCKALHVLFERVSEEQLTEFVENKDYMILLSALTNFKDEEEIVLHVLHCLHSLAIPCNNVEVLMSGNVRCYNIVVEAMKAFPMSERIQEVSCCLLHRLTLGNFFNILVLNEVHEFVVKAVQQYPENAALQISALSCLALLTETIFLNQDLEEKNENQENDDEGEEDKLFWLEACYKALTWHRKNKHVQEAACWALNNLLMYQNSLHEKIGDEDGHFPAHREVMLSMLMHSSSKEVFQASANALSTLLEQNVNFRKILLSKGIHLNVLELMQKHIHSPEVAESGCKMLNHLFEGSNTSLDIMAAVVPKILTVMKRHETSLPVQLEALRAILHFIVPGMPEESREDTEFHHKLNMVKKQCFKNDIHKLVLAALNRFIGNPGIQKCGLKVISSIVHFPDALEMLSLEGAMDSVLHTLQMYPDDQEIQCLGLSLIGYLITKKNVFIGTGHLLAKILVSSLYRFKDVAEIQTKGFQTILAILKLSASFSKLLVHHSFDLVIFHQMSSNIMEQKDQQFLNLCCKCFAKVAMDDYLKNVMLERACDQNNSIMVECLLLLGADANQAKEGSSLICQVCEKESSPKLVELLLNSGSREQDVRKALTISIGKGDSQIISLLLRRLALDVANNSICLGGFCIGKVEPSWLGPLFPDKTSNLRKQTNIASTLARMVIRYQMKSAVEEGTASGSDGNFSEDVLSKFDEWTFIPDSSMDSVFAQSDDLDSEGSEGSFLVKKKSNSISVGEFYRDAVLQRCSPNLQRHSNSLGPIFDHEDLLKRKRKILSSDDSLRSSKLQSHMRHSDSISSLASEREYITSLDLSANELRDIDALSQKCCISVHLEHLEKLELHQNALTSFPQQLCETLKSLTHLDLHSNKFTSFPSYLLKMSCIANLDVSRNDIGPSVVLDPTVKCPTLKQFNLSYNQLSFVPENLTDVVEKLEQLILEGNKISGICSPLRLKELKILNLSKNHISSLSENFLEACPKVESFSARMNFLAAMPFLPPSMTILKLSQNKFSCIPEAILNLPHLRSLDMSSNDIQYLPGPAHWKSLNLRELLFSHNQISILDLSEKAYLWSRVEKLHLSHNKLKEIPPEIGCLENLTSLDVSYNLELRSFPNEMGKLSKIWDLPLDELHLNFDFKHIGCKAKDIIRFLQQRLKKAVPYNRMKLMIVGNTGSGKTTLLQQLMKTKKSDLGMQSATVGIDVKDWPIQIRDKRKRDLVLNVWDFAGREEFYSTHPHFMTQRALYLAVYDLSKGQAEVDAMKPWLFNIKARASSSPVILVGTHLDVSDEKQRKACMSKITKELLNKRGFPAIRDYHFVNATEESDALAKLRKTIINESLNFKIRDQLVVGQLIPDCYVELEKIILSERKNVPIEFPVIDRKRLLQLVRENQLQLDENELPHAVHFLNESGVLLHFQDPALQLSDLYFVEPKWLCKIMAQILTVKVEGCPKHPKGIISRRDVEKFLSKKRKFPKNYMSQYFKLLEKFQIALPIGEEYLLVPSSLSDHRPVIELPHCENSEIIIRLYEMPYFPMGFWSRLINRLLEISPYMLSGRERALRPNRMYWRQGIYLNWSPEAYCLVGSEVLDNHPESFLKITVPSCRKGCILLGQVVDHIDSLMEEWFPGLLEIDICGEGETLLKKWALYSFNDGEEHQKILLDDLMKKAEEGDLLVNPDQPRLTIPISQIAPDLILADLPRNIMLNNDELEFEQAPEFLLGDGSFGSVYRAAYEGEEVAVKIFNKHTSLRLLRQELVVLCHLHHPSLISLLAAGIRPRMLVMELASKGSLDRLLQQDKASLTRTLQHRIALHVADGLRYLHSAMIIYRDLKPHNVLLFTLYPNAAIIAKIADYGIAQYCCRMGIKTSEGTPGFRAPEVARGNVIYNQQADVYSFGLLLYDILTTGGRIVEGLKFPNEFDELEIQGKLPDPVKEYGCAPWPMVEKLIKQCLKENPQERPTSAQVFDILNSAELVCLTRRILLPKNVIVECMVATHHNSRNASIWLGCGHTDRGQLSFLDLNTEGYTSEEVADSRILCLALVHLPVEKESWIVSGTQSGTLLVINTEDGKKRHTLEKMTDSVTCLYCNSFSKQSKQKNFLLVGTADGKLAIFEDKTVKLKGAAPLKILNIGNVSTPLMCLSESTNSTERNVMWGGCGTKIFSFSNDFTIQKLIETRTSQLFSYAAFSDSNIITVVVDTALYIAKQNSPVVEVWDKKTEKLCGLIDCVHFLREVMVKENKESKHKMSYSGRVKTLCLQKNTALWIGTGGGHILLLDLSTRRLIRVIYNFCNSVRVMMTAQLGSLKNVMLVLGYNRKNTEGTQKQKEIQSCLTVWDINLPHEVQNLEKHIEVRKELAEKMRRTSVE
T2 sequence (Q5S007 whole entry G2019S): as the sequence (Q5S007 whole entry) above, with G2019S counted along it

Ratio IC50 (Homo sapiens [1]) | IC50 [2] [nM] | IC50 [3] [nM] | IC50 [5] [nM] | IC50 [6] [nM] | IC50 [7] [nM] | IC50 [8] [nM] | IC50 [9] [nM] | IC50 [11] [nM] | Ratio IC50 (Homo sapiens [12]) | IC50 [14] [nM] | IC50 [15] [nM] | Compound | Ratio IC50 (Homo sapiens [4]) | Ratio IC50 (Homo sapiens [10]) | Ratio IC50 (Homo sapiens [13])
344 | 2090 | 3.1 | 11.4 | 3920 | 2.5 | 6.6 | 1.7 | 117 | > 33 | < 0.2 | 1060 | CC1=C(C(=O)Nc2ccc3[nH]nc(-c4ccccc4)c3c2)C(C)(C)n2nnnc2N1C | 71 | 339 | 837
71 | 8740 | 46.1 | 137 | 9740 | 106 | 20 | 19 | 380 | 24 | 0.82 | 5220 | CC1=C(C(=O)Nc2ccc3[nH]nc(C)c3c2)[C@@H](C)n2nnnc2N1C | 20 | 113 | 82
